Experimental data taken from PubChem BioAssay.
Records with an inconclusive call do not appear.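 Rule for the calls, unless noted: active = inhibition over a set limit, the all-compound mean plus 3 SD, in both replicate runs; inconclusive = over that limit in just one replicate run; inactive = at or under that limit in both runs.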

How the values were obtained:
[1] = S. cerevisiae growth inhibition in permissive medium (OD615), pilot counter-assay for S. cerevisiae lifespan shortening project, permissive growth control (AID 705;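 active = growth inhibition above 25% in both replicates, a cutoff set 3 SD above the mean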); details: OD615, 24 h, at 10 µM, stronger effect = higher value
Summary of the method: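 System: Engineered DeaD yeast | Buffer or medium: SC raffinose/galactose permissive medium | Doses: 10 µM single dose, 0.25% DMSO | Times: 24 h exposure, 30 °C | Measured by: OD615 turbidity read | Read-out: Yeast growth inhibition indicated by reduced 24 h OD615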

[2] = S. cerevisiae growth inhibition in restrictive medium, OD615, pilot screen, restrictive growth control, yeast lifespan reduction project (AID 706;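 active = growth inhibition above a set limit, 3 SD over mean compound inhibition, in both replicates, cut at about 43% in these data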;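 note: modified DeaD lifespan yeast strain shifted to restrictive glucose medium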); details: OD615, 48 h, at 10 µM, stronger effect = higher value
Summary of the method: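 Assay system: engineered S. cerevisiae DeaD strain; Buffer or medium: CSMM-D glucose medium; Dosing: 10 µM compound, 0.25% DMSO; Times: cell pre-growth 4 h, compound exposure 48 h, 30 °C; Detection: absorbance (optical density) measured at 615 nm.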

[3] = doxorubicin toxicity protection in MRP-1 cells – H69AR cells, CellTiter-Glo, duplicate, MRP-1 activator project, pilot screen (AID 807;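 active = viability increase at or above a cutoff of the median across tested compounds plus 3 SD, cut at about 8.5% in these data, passing the limit was not always enough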;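 note: compound pretreatment 18-22 h then 72 h combined with doxorubicin; 0% = doxorubicin alone and 100% = vehicle without doxorubicin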); details: H69AR viability with doxorubicin, CellTiter-Glo luminescence; at 10 µM; stronger effect = higher value
[4] = viability of HCT116 without oncogenic beta-catenin – human colon tumor cells, pilot screen (AID 823;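 active = cell viability at or below a set limit in both duplicate runs, the limit being the all-compound median minus 4 SD, cut at about 23% in these data, passing the limit was not always enough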;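 note: 0% = wells killed by 20 µM Hyamine and 100% = untreated DMSO cell wells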); details: HCT116 beta-catenin knockout viability, CellTiter-Glo, 60 h; at 10 µM; stronger effect = lower value
[5] = viability of PTEN-null HCT116 cells – cell-based, HCT116 clonal line, CellTiter-Glo, pilot screen (AID 824;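 active = viability at or below 27.92% in each of two runs, the all-compound median minus 4 SD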;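 note: 0% = 20 µM Hyamine control and 100% = vehicle cell control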); details: HCT116 PTEN-deleted viability, 60 h, at 10 µM, stronger effect = lower value
[6] = RAM pathway blockade in budding yeast – dse1pr::URA3 reporter, 5-FOA selection, pilot screen (AID 869);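 note: 0% = DMSO wells with no growth and 100% = 10 µM 1-NA-PP1 with full growth; RAM network block rescues cells from 5-FOA so hits raise OD615 growth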; details: S. cerevisiae dse1pr::URA3 5-FOA growth, OD615, 2 d; at 10 µM; stronger effect = higher value; strain carries analog-sensitive mutant Cbk1 kinase
[7] = RAM signaling pathway blockade in yeast – S. cerevisiae, Pdr1DBD-CYC8 efflux-inhibited sensitized strain, primary screen (AID 1298;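 active = RAM network inhibition above 8.4% in each of two replicates, 3 SD over the compound average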;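 note: 0% = DMSO untreated cells without growth and 100% = 10 µM 1-NA-PP1 full growth; higher means more yeast growth rescued from 5-FOA killing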); details: S. cerevisiae cbk1-as DSE1-URA3 strain, 5-FOA growth OD615, 2 d; at 50 µM; stronger effect = higher value

COc1cccc(-c2nc(CS(=O)CC(=O)NCc3ccc4c(c3)OCO4)c(C)o2)c1 (centres undefined)
inactive: growth inhibition [1] -3.78% | growth inhibition [2] 14.7% | viability increase [3] 0.74% | viability [4] 97.2% | viability [5] 101% | inhibition [6] 3% | RAM network inhibition [7] 4.76%

CCOC(=O)c1c(C)n(C)c2cc(Br)c(C(=O)OC)cc12
inactive: growth inhibition [1] 8.75% | growth inhibition [2] -4.36% | viability increase [3] -3.53% | viability [4] 97% | viability [5] 96.3% | inhibition [6] 1.99% | RAM network inhibition [7] 7.11%

Cn1c(CSc2nc3ccc(Br)cc3[nH]2)nc2ccccc21
inactive: growth inhibition [1] -3.63% | growth inhibition [2] 12.1% | viability increase [3] 1.66% | viability [4] 90.8% | viability [5] 85.2% | inhibition [6] 1.4% | RAM network inhibition [7] 9.55%

CC1(C)CC(=O)c2sc(NC(=O)C3CC3)nc2C1
inactive: growth inhibition [1] -1.12% | growth inhibition [2] -10.6% | viability increase [3] 1.37% | viability [4] 104% | viability [5] 106% | inhibition [6] 1.47% | RAM network inhibition [7] 1.56%

O=C(c1cnc2n(c1=O)CCS2)N1CCN(C(c2ccccc2)c2ccc(Cl)cc2)CC1 (centres undefined)
inactive: growth inhibition [1] -9.19% | growth inhibition [2] -3.16% | viability increase [3] -5.31% | viability [4] 79.1% | viability [5] 63.7% | inhibition [6] 1.31% | RAM network inhibition [7] 2.72%

CC(C)CN(CC(C)C)c1nnc(N)s1
inactive: growth inhibition [1] 3.15% | growth inhibition [2] 2.1% | viability increase [3] 1.25% | viability [4] 103% | viability [5] 99.5% | inhibition [6] 0.56% | RAM network inhibition [7] 1.13%

Cc1ccc(NC(=O)C2C3C=CC4(CN(Cc5cccnc5)C(=O)C24)O3)cc1F (centres undefined)
inactive: growth inhibition [1] -0.35% | growth inhibition [2] -0.595% | viability increase [3] -1.71% | viability [4] 96.7% | viability [5] 97.2% | inhibition [6] 0.345% | RAM network inhibition [7] 9.57%

COc1ccc(S(=O)(=O)Cc2ccc(C(=O)NCc3ccco3)o2)cc1
inactive: growth inhibition [1] -3.02% | growth inhibition [2] -11.6% | viability increase [3] -4.28% | viability [4] 104% | viability [5] 97.4% | inhibition [6] 0.88% | RAM network inhibition [7] 0.47%

O=C(c1cncc(Br)c1)N1CCN(c2ccc(N3CCOCC3)nn2)CC1
inactive: growth inhibition [1] -0.43% | growth inhibition [2] 8.3% | viability increase [3] -2.32% | viability [4] 98.1% | viability [5] 98.5% | inhibition [6] 0.48% | RAM network inhibition [7] 4.09%

N#Cc1ccc(N2CCN(C(=O)c3cccc(F)c3)CC2)c(F)c1
inactive: growth inhibition [1] 6.81% | growth inhibition [2] 4.18% | viability increase [3] -2.03% | viability [4] 98.4% | viability [5] 87.8% | inhibition [6] 2.12% | RAM network inhibition [7] 0.57%

Cc1cc(C(=O)N2CCN(C(c3ccccc3)c3ccccc3)CC2)on1
inactive: growth inhibition [1] -11.2% | growth inhibition [2] -5.41% | viability increase [3] 0.42% | viability [4] 89.7% | viability [5] 76.7% | inhibition [6] 2.04% | RAM network inhibition [7] 3.7%

CCOC(=O)CON1C(=O)C(C)(C)N(OCC(=O)OCC)C(=O)C1(C)C
inactive: growth inhibition [1] -0.865% | growth inhibition [2] -9.37% | viability increase [3] -0.75% | viability [4] 104% | viability [5] 101% | inhibition [6] 0.38% | RAM network inhibition [7] 1.33%

CCSc1nc2c(c(=O)n1-c1ccc(F)cc1)SCC2
inactive: growth inhibition [1] -7.3% | growth inhibition [2] -6.39% | viability increase [3] -2.75% | viability [4] 89.2% | viability [5] 94.2% | inhibition [6] 1.18% | RAM network inhibition [7] -0.35%

O=C(c1ccc(CS(=O)(=O)c2ccc(Br)cc2)o1)N1CCOCC1
inactive: growth inhibition [1] -10.2% | growth inhibition [2] -12.6% | viability increase [3] -0.67% | viability [4] 104% | viability [5] 97.3% | inhibition [6] 2.23% | RAM network inhibition [7] 0.1%

CCCNC(=O)NCCc1c(C)[nH]c2ccccc12
inactive: growth inhibition [1] 4.3% | growth inhibition [2] -9.91% | viability increase [3] -3.16% | viability [4] 99.8% | viability [5] 99% | inhibition [6] 1.35% | RAM network inhibition [7] 1.69%

COCCN(CCOC)Cc1c(C)[nH]c2c(C)c(C)ccc2c1=O
inactive: growth inhibition [1] -16.2% | growth inhibition [2] -9.49% | viability increase [3] -1.96% | viability [4] 96.8% | viability [5] 100% | inhibition [6] 2.54% | RAM network inhibition [7] 3.28%

CCS(=O)(=O)Nc1ccc(-c2ccc(NS(=O)(=O)CC)c(OC)c2)cc1OC
inactive: growth inhibition [1] -3.19% | growth inhibition [2] -1.95% | viability increase [3] -3.7% | viability [4] 103% | viability [5] 101% | inhibition [6] 2.69% | RAM network inhibition [7] 6.39%
